According to ChEMBL document CHEMBL3632540, “Ynamide Click chemistry in development of triazole VEGFR2 TK modulators” (Eur J Med Chem, 2015):

Key:
[1] = biological target: Vascular endothelial growth factor receptor 2 (Homo sapiens, UniProt P35968); test: Inhibition of GST-tagged human recombinant VEGFR2 kinase expressed in Sf9 insect cells by radiometric protein kinase assay
Method in brief: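 Human VEGFR2 kinase made as GST fusion in Sf9 cells, purified on GSH-agarose, purity checked by SDS-PAGE/silver stain, identity confirmed by mass spectrometry.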

[2] = Cytotoxicity against human HuH7 cells incubated for 72 hrs by SRB assay; format: functional, cell-based, Huh-7
Method in brief: (§1)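 HCC lines kept in DMEM with 10% FBS, L-glutamine, nonessential amino acids and penicillin/streptomycin at 37 °C, 5% CO2, STR-authenticated. Seeded at 2000 cells/well (Huh7) or 1000 cells/well (Mahlavu); serial dilutions added 24 h later, DMSO control. After 72 h, TCA-fixed, SRB-stained, dye solubilized in 10 mM Tris base, A515 read. Triplicates, normalized to DMSO.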

[3] = Cytotoxicity against human Mahlavu cells incubated for 72 hrs by SRB assay; format: functional, cell-based; method in brief: as §1
[4] = Homo sapiens, Huh-7, 72 h, read-out: IC50

Sequence of Vascular endothelial growth factor receptor 2 (P35968 whole entry, the tested form may be a part): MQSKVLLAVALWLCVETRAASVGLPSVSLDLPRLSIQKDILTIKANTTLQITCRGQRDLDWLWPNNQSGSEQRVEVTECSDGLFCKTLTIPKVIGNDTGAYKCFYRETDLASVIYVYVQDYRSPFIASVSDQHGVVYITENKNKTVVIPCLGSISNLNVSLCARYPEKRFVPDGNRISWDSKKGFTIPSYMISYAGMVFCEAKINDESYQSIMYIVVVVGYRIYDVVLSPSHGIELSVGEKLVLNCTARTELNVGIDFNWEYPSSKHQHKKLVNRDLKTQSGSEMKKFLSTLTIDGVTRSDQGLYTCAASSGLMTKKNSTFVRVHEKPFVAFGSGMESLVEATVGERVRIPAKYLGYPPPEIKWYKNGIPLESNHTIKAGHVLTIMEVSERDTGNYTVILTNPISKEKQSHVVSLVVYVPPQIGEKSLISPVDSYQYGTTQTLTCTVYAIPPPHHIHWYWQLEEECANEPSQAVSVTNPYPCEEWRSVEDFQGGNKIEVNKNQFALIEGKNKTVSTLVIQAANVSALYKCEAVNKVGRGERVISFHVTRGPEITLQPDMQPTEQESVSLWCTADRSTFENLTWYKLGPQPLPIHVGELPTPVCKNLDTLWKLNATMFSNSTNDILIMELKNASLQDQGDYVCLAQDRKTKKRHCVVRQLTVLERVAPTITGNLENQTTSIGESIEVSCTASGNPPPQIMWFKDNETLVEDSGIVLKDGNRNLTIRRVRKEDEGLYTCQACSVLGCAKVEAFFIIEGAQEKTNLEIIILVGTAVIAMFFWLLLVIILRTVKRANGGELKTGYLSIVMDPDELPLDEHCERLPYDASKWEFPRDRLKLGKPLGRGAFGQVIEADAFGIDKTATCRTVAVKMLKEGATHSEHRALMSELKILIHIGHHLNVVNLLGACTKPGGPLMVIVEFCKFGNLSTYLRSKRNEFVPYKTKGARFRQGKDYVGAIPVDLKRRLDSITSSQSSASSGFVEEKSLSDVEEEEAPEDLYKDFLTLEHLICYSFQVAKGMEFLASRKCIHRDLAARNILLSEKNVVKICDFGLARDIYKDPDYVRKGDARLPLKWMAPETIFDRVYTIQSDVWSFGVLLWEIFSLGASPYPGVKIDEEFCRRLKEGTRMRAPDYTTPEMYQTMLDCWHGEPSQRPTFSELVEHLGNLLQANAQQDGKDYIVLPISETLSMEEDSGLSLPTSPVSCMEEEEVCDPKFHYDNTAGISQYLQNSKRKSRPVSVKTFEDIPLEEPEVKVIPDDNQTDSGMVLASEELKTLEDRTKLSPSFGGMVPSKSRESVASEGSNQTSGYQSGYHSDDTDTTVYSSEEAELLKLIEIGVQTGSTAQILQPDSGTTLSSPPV

Row | SMILES | IC50 ([1]; read-out: IC50) [µM] | IC50 [2, 4] [µM] | IC50 [3] [µM] | IC50 ([2]; huh-7) | IC50 ([1]; sf9)
1 | CCS(=O)(=O)c1ccc(OC)c(Nc2cn(-c3ccc(O)c(-c4cc[nH]c4)c3)nn2)c1 | 40.1 | 18.6 | 11.9 | – | –
2 | CCS(=O)(=O)c1ccc(OC)c(Nc2cn(-c3ccc(NC(N)=O)c(-c4cccc5ccccc45)c3)nn2)c1 | > 100 | – | 27.9 | Not Active | –
3 | CCS(=O)(=O)c1ccc(OC)c(Nc2cn(-c3ccc(O)c(-c4ccccn4)c3)nn2)c1 | 6.96 | 17.7 | 13.8 | – | –
4 | CCS(=O)(=O)c1ccc(OC)c(Nc2cn(-c3cc(-c4ccccc4)nc(-c4ccccc4)n3)nn2)c1 | – | – | – | – | Not Active
5 | CCS(=O)(=O)c1ccc(OC)c(Nc2cn(-c3ccc(O)c(-c4cccnc4)c3)nn2)c1 | – | – | – | – | Not Active
6 | CCS(=O)(=O)c1ccc(OC)c(Nc2cn(-c3cccc(-c4cccnc4)c3)nn2)c1 | > 100 | 12.8 | 11.8 | – | –
7 | CCS(=O)(=O)c1ccc(OC)c(Nc2cn(-c3cccc(-c4ccccn4)c3)nn2)c1 | 42 | – | – | – | –
